Screening results: PubChem, Johns Hopkins Ion Channel Center
KCNK9 inh: inhibitors of human KCNK9 two-pore domain potassium channel | HEK293 KCNK9, FluxOR thallium flux fluorescence; active compounds read low | B-score at 10 µM | Q9NPC2 | 310,000 tested, 1.2% active;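 active = ratio B-score over 3 SD below the library mean, with starting fluorescence within 5 SD of its mean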;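 note: negative B-score means less thallium flux so channel inhibition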
KCNQ1 pot: human KCNQ1 channel potentiation or activation; P51787; CHO-K1 KCNQ1, thallium flux FluxOR fluorescence; active compounds read high; B-score at 10 µM; 310,000 tested, 0.35% active;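 active = fluorescence ratio B-score, a plate-corrected score, at least three library SD, with initial intensity B-score within 5 SD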
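Material: CHO-K1 cells stably expressing KCNQ1. Medium: assay buffer for compound exposure, DMSO matched across wells. Reagent: K+/Tl+ depolarizing stimulus. Compound dosing: single-concentration screen. Times: 37 °C overnight plating, 90-min dark dye load, 20-min compound pretreatment. Technique: FluxOR Tl+ flux fluorescence.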
KCNQ1 block: blocks the human KCNQ1 potassium channel | 310,000 tested, 1.3% active | B-score at 10 µM | CHO-K1 KCNQ1, FluxOR thallium flux fluorescence; active compounds read high | P51787;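 active = compounds whose thallium flux B-score, printed positive for inhibition, exceeds three library SD while starting fluorescence stays within three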;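 note: channel opened by potassium depolarization with thallium stimulus after 20 min compound exposure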
KCNK3 block: human KCNK3 channel inhibition, primary screen | B-score at 10 µM | 340,000 tested, 0.84% active | AID 602410 | CHO-KCNK3 thallium flux, FluxOR fluorescence; active compounds read low;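 active = B-score under library mean minus 4 SD, starting fluorescence ratio at most library mean plus 5 SD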;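 note: more negative B-score means stronger inhibition of thallium flux through KCNK3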
Target sequence (O14649 whole entry, looked up): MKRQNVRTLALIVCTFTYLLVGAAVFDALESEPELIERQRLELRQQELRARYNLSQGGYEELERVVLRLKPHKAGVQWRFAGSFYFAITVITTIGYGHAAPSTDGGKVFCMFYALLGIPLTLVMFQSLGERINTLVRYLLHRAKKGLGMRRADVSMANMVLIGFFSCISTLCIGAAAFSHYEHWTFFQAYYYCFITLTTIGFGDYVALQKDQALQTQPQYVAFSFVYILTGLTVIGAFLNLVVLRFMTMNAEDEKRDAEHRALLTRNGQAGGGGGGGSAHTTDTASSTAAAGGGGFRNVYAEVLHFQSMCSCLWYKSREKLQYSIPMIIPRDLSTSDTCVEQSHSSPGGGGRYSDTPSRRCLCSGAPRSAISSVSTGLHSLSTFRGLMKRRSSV
hERG rescue: shields human hERG channel from block by proarrhythmic agents; activation (rescue from dofetilide block), less the hit threshold, % at 10 µM; 310,000 tested, 0.51% active; CHO-hERG, FluxOR thallium flux, dofetilide IC70 present;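 active = activation above the mean of controls blocked by dofetilide plus 5 SD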;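 note: thallium influx through hERG after potassium depolarization seen as dye fluorescence rise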
KCNK9 block conf: human KCNK9 inhibitor confirmation | shares compounds with KCNK9 inh | HEK293 KCNK9 cells, FluxOR thallium flux fluorescence | inhibition, % at 10 µM | 4,900 tested, 43% active | AID 492992;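 active = thallium signal inhibited by more than 5 SD of the compound-free buffer control wells, on both duplicate plates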
Kir21 sel: mouse Kir2.1 off-target activity of KCNK9 modulators; inhibition, % at 10 µM; 4,900 tested, 4% active; Kir2.1 cells, FluxOR thallium flux fluorescence; AID 492993; shares compounds with KCNK9 inh;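 active = thallium signal drop more than 5 SD beyond the mean of the no-compound control wells, seen in both duplicate plates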;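 note: signal is fluorescence rise after thallium addition divided by baseline fluorescence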
HEK293 Tl ctr: non-induced cell nonspecific activity of KCNK9 modulators; shares compounds with KCNK9 inh; non-induced KCNK9-HEK293, FluxOR thallium flux; inhibition, % at 10 µM; 4,900 tested, 40% active; AID 492997;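 active = thallium signal drop beyond 5 SD of the untreated control mean, on both duplicate plates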
Of the large screens only hits and unclear results are named; the others gave an inactive call (follow-up assays come after a bar, where shown). In the library only some 3.1% were active in any assay of this set; here they are far more common.

FC(F)(F)c1nnc(-c2ccccc2)nc1Sc1ccc(Cl)cc1	none | KCNK9 block conf inactive | Kir21 sel inactive | HEK293 Tl ctr inactive
CCOC(=O)C1CCCC12Nc1cccc3cccc(c13)N2 (stereo not given)	none (no result: KCNK9 inh, KCNQ1 pot, KCNQ1 block, hERG rescue)
OCCNc1ncnc2c1c(-c1ccccc1)c(-c1ccccc1)n2Cc1ccco1	none
CCc1ccc(/C=C2\SC(=S)N(CCCC(=O)Nc3ccc(C(=O)O)cc3)C2=O)cc1	none | KCNK9 block conf inactive | Kir21 sel inactive | HEK293 Tl ctr inactive
CN(C(=O)c1cccc(NC(=O)Cc2ccc(NC(=O)C3CCCN(C(=O)C4CCCC4)C3)cc2)c1)C1CCCCC1 (stereo not given)	none (no result: KCNK9 inh, KCNQ1 pot, KCNQ1 block, hERG rescue)
C=CCn1c(C)cc(C2=NNC(=Nc3ccc(C)cc3)SC2)c1C	none
Cc1ccc(CNC(=O)CCC2CCCN(C(=O)c3ccc4c(c3)OCO4)C2)o1 (stereo not given)	none
CCOC(=O)[C@@H]1[C@H]2COc3ccc(Br)cc3[C@@H]2N2C(=O)N(c3ccc(Br)cc3)C(=O)[C@]12C	none
C=CCN(C(=O)c1oc2c(Cl)cc(C)cc2c1C)C1CCS(=O)(=O)C1 (stereo not given)	none | KCNK9 block conf inactive | Kir21 sel inactive | HEK293 Tl ctr inactive
COc1cc(N2CCCC2)c(OC)cc1/C=C(/C#N)c1cccc(F)c1	KCNK9 inh -12, KCNQ1 block 7, KCNK3 block -10 | KCNK9 block conf 61% | Kir21 sel 35% | HEK293 Tl ctr 50%
COc1ccccc1C1CCN(Cc2ccc(Cl)c(Cl)c2)CC1	none | KCNK9 block conf inactive | Kir21 sel inactive | HEK293 Tl ctr inactive
CCCN(CC(=O)Nc1ccc(C)cc1Br)CC(=O)Nc1ccc(F)c(F)c1F	KCNK9 inh -9.9 | KCNK9 block conf 64% | Kir21 sel inactive | HEK293 Tl ctr 39%
O=C(CCn1c(=O)c2sccc2n(CC(=O)OCc2ccccc2)c1=O)NCc1ccco1	none
O=c1nc(-c2ccccc2)c2cc(SC(F)F)ccc2[nH]1	none
Cc1ccc(NC2CCCN(C(=O)c3cn(C)c4ccccc34)C2)cc1C (stereo not given)	none | KCNK9 block conf inactive | Kir21 sel inactive | HEK293 Tl ctr inactive
O=C1/C(=C\c2ccc(Br)o2)SC(=Nc2ccccc2)N1c1ccccc1	KCNK9 inh -8.4 | KCNK9 block conf inactive | Kir21 sel inactive | HEK293 Tl ctr 37%
COc1cccc(CNC(=O)C23CN(Cc4ccccc4)CC2C(c2ccc([N+](=O)[O-])cc2)=NO3)c1 (stereo not given)	none | KCNK9 block conf inactive | Kir21 sel inactive | HEK293 Tl ctr inactive
C=CCOc1ccc(/C=C(\C#N)C(=O)Nc2ccccn2)cc1	none
O=C(COC(=O)CCc1c[nH]c2ccccc12)NCc1ccccc1	none
CCOc1ccc(NC(=O)N[C@@H](Cc2ccccc2)C(=O)O)cc1	none
O=C(O)c1ccccc1C(=O)c1cccc2c(Br)cccc12	none (no result: KCNK9 inh, KCNQ1 pot, KCNQ1 block, hERG rescue)
COc1ccccc1N(CC(=O)NCCSCc1ccc(Cl)cc1)S(C)(=O)=O	none
CCOC(=O)COc1c(OC)cc(Cl)cc1C1Nc2ccccc2C(=O)N1c1ccc(F)cc1 (stereo not given)	KCNK9 inh -12 | KCNK9 block conf 64% | Kir21 sel inactive | HEK293 Tl ctr 41%
Cc1ccc(/C=C2\SC(=S)N(CCCC(=O)Nc3ccccc3C(=O)O)C2=O)cc1	none
CCOC(=O)C1CCN(Cc2cc(=O)oc3cc(C)c(Cl)cc23)CC1	none | KCNK9 block conf inactive | Kir21 sel inactive | HEK293 Tl ctr inactive
Cc1ccc(C2(C)NC(=O)N(CC(=O)NC3CCCCC3)C2=O)cc1 (stereo not given)	none (no result: KCNK9 inh, KCNQ1 pot, KCNQ1 block, hERG rescue)
Cc1c(C(=O)N2CCC[C@H]2C(N)=O)oc2c(F)cccc12	none | KCNK9 block conf inactive | Kir21 sel inactive | HEK293 Tl ctr inactive
Cc1cccc(C(=O)Nc2cccc3cccnc23)c1	none
CN1CCN(c2ccccc2NC(=O)c2ccc3c(c2)OCCO3)CC1	none
N#Cc1cc(-c2ccccc2)cnc1Sc1ccc(Cl)cc1	none | KCNK9 block conf inactive | Kir21 sel inactive | HEK293 Tl ctr inactive
